In ChEMBL document CHEMBL3526029, “Disposition and metabolism of GSK2251052 in humans: a novel boron-containing antibiotic” (Drug Metab Dispos, 2013):
Blank lines part the entries; values can stand above or below the compound they belong to.

Experiments:
[1] = AUC (0 to t) in healthy human plasma at 1500 mg, iv infusion for 1 hr as single dose; type: ADME, organism-based
Procedure, shortened: (§1)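 Six fasted healthy men received 1500 mg [14C]GSK2251052 as a 1-h constant-rate i.v. infusion. K2EDTA plasma was sampled from predose to 72 h, with profiling samples added at 96, 144 and 336 h. Parent and M3 were measured by validated LC/MS/MS after methanol/formic acid precipitation with stable-label internal standards (range 5–10,000 ng/ml). Noncompartmental analysis used actual times, linear-up/log-down trapezoids and CL = dose/AUC(0-∞).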

[2] = AUC (0 to infinity) in healthy human plasma at 1500 mg, iv infusion for 1 hr as single dose; type: ADME, organism-based; parameters: dose 1500 mg, route intravenous, time infinity; procedure, shortened: as §1
[3] = Cmax in healthy human plasma at 1500 mg, iv infusion for 1 hr as single dose; type: ADME, organism-based; parameters: dose 1500 mg, route intravenous; procedure, shortened: as §1
[4] = Clearance in healthy human plasma at 1500 mg, iv infusion for 1 hr as single dose; type: ADME, organism-based; procedure, shortened: as §1
[5] = Volume of distribution at steady state in healthy human plasma at 1500 mg, iv infusion for 1 hr as single dose; type: ADME, organism-based; settings: read-out: Vdss
Procedure, shortened: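 Healthy males got 1500 mg by 1-h IV infusion. Plasma (K2EDTA) was sampled to 72 h, plus 96, 144 and 336 h. Parent was measured by a validated LC/MS/MS method after methanol/formic acid precipitation with a stable-isotope internal standard (range 5–10,000 ng/ml). Vss = CL × MRT from noncompartmental analysis.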

[6] = Half life in healthy human plasma at 1500 mg, iv infusion for 1 hr as single dose; type: ADME, organism-based
Procedure, shortened: (§2)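 Healthy men got a single 1500 mg [14C] dose by 1 h i.v. infusion. K2EDTA blood was sampled up to 336 h. Radioactivity in blood and plasma was measured by LSC, with AMS for plasma below LLQ. Parent and M3 were measured by LC/MS/MS (5–10,000 ng/ml range). Noncompartmental analysis used actual times, with t1/2 = ln2/λz and Tmax observed directly, timed from infusion start.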

[7] = Tmax in healthy human plasma at 1500 mg, iv infusion for 1 hr as single dose; type: ADME, organism-based; procedure, shortened: as §2
[8] = Clearance in cynomolgus monkey at 35 mg/kg, iv administered as single infusion for 1 hr; type: ADME, organism-based, Macaca fascicularis; parameters: dose 35 mg/kg, route intravenous; settings: in vivo
Procedure, shortened: (§3)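 Male cynomolgus monkeys given a 1-h i.v. infusion at 35 mg/kg (7 mg/ml in saline, pH 5, 5 ml/kg/h). Where 4-MP was used, it was given by oral gavage 1 h before infusion (8.75 mg/ml in water, 4 ml/kg). K2EDTA plasma was sampled from 0.5 to 120 h after infusion start. Parent and M3 were measured by LC/MS/MS after protein precipitation (range 100–200,000 ng/ml). Noncompartmental analysis used nominal times.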

[9] = Volume of distribution at steady state in cynomolgus monkey at 35 mg/kg, iv administered as single infusion for 1 hr; type: ADME, organism-based, Macaca fascicularis; parameters: dose 35 mg/kg, route intravenous; settings: in vivo, read-out: Vdss
Procedure, shortened: (§4)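 Cynomolgus monkeys got a 1-h IV infusion at 35 mg/kg (7 mg/ml in saline, pH 5), either alone or 1 h after oral gavage of 4-methylpyrazole (8.75 mg/ml in water, 4 ml/kg). Plasma (K2EDTA) was sampled to 120 h and assayed by protein precipitation and LC/MS/MS (range 100–200,000 ng/ml). Vss (CL × MRT) was derived by noncompartmental analysis on nominal times; values are for males.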

[10] = Mean residence time in cynomolgus monkey at 35 mg/kg, iv administered as single infusion for 1 hr; type: ADME, organism-based, Macaca fascicularis; parameters: dose 35 mg/kg, route intravenous; settings: in vivo
Procedure, shortened: (§5)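 Male cynomolgus monkeys received 35 mg/kg as a 1 h i.v. infusion (7 mg/ml in saline, pH 5; 5 ml/kg/h), either alone or 1 h after oral gavage of 4-MP (8.75 mg/ml in water, 4 ml/kg). Plasma was sampled from 0.5 to 120 h, and parent and M3 were measured by LC/MS/MS. Noncompartmental analysis used nominal times, with t1/2 = ln2/λz.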

[11] = Half life in cynomolgus monkey at 35 mg/kg, iv administered as single infusion for 1 hr; type: ADME, organism-based, Macaca fascicularis; parameters: dose 35 mg/kg, route intravenous; settings: in vivo; procedure, shortened: as §5
[12] = Tmax in cynomolgus monkey at 35 mg/kg, iv administered as single infusion for 1 hr; type: ADME, organism-based, Macaca fascicularis; parameters: dose 35 mg/kg, route intravenous; settings: in vivo; procedure, shortened: as §5
[13] = AUC (0 to infinity) in cynomolgus monkey at 35 mg/kg, iv administered as single infusion for 1 hr followed single oral dose of 35 mg/kg 4-MP; type: ADME, organism-based, Macaca fascicularis; settings: plasma; procedure, shortened: as §3
[14] = Cmax in cynomolgus monkey at 35 mg/kg, iv administered as single infusion for 1 hr followed single oral dose of 35 mg/kg 4-MP; type: ADME, organism-based, Macaca fascicularis; settings: in vivo; procedure, shortened: as §3
[15] = Clearance in cynomolgus monkey at 35 mg/kg, iv administered as single infusion for 1 hr followed single oral dose of 35 mg/kg 4-MP; type: ADME, organism-based, Macaca fascicularis; settings: in vivo; procedure, shortened: as §3
[16] = Volume of distribution at steady state in cynomolgus monkey at 35 mg/kg, iv administered as single infusion for 1 hr followed single oral dose of 35 mg/kg 4-MP; type: ADME, organism-based, Macaca fascicularis; settings: in vivo, read-out: Vdss; procedure, shortened: as §4
[17] = Mean residence time in cynomolgus monkey at 35 mg/kg, iv administered as single infusion for 1 hr followed single oral dose of 35 mg/kg 4-MP; type: ADME, organism-based, Macaca fascicularis; settings: in vivo; procedure, shortened: as §5
[18] = Half life in cynomolgus monkey at 35 mg/kg, iv administered as single infusion for 1 hr followed single oral dose of 35 mg/kg 4-MP; type: ADME, organism-based, Macaca fascicularis; settings: in vivo; procedure, shortened: as §5
[19] = Tmax in cynomolgus monkey at 35 mg/kg, iv administered as single infusion for 1 hr followed single oral dose of 35 mg/kg 4-MP; type: ADME, organism-based, Macaca fascicularis; settings: in vivo; procedure, shortened: as §5
[20] = Drug metabolism in human liver cytosol assessed as ADH-mediated (S)-3-(3-(aminomethyl)-1-hydroxy-1,3-dihydrobenzo[c][1,2]oxaborol-7-yloxy)propanoicacid formation at 50 to 500 uM by spectrophotometry in presence of NAD+; type: ADME; settings: TDE = time-dependent effect
[21] = Drug metabolism assessed as purified ADH (unknown origin)-mediated (S)-3-(3-(aminomethyl)-1-hydroxy-1,3-dihydrobenzo[c][1,2]oxaborol-7-yloxy)propanoicacid formation at 50 to 500 uM by spectrophotometry in presence of NAD+; type: ADME; settings: human, TDE = time-dependent effect
Liver cytosol = assay: Drug metabolism in human liver cytosol assessed as (S)-3-(3-(aminomethyl)-1-hydroxy-1,3-dihydrobenzo[c][1,2]oxaborol-7-yloxy)propanoicacid formation at 50 to 500 uM after 3 hrs by spectrophotometry in presence of NAD+ and ADH inhibitor 4-MP; type: ADME
[22] = AUC (0 to infinity) in cynomolgus monkey at 35 mg/kg, iv administered as single infusion for 1 hr; type: ADME, organism-based, Macaca fascicularis; parameters: time infinity, dose 35 mg/kg, route intravenous; settings: plasma; procedure, shortened: as §3
[23] = Cmax in cynomolgus monkey at 35 mg/kg, iv administered as single infusion for 1 hr; type: ADME, organism-based, Macaca fascicularis; parameters: dose 35 mg/kg, route intravenous; settings: in vivo; procedure, shortened: as §3
[24] = Drug recovery in healthy human urine treated with [14C]GSK2251052 at 1500 mg, iv infusion for 1 hr as single dose after 120 to 336 hrs by HPLC method; type: ADME, organism-based; settings: in vivo, BLD = below limit of detection
Procedure, shortened: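 Urine pooled by weight per subject over 0–120 h; 120–336 h pools from all subjects combined into one composite. Centrifuged at ~21,000g, then supernatant profiled by HPLC (Atlantis T3, ammonium acetate pH 4.5/methanol, 30°C) with radiochemical detection plus MS identification. Results are % of dose, corrected for centrifugation recovery measured by triplicate LSC.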

[25] = Drug recovery in healthy human feces treated with [14C]GSK2251052 at 1500 mg, iv infusion for 1 hr as single dose after 120 hrs by HPLC method; type: ADME, organism-based; settings: in vivo
Procedure, shortened: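 Feces pooled over 0–120 h per subject by sample weight. About 1 g homogenate extracted twice with 4 volumes of acetonitrile:methanol:water:formic acid (50:25:25:1) under 20 min sonication. Extracts dried and reconstituted in water:methanol 90:10. Profiled by HPLC (Atlantis T3, ammonium acetate pH 4.5/methanol, 30°C) with fraction radiocounting and Orbitrap MS. Results given as % of dose, corrected for extraction recovery.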

[26] = Drug recovery in healthy human feces treated with [14C]GSK2251052 at 1500 mg, iv infusion for 1 hr as single dose after 0 to 120 hrs by HPLC method; settings: in vivo

- AUC(0-t) at 1 h [1]: 72300 ng·h/mL
- AUC(0-inf) [2]: 72500 ng·h/mL
- Cmax [3]: 24600 ng/mL
- clearance [4]: 345 mL/min
- Vd [5]: 197 L
- half-life [6]: 11.6 h
- Tmax [7]: 0.917 h
- clearance [8]: 10 mL/min/kg
- Vd [9]: 3.04 L/kg
- MRT [10]: 4.9 h
- half-life [11]: 5.4 h
- Tmax [12]: 0.92 h
- AUC(0-inf) [13]: 161000 ng·h/mL
- Cmax [14]: 68600 ng/mL
- clearance [15]: 3.67 mL/min/kg
- Vd [16]: 2.53 L/kg
- MRT [17]: 11 h
- half-life [18]: 9.2 h
- Tmax [19]: 0.92 h
- Drug metabolism [20]: tde
- Drug metabolism [21]: tde
- Drug metabolism (Liver cytosol): metabolite_not_detected
- AUC(0-inf) [22]: 60700 ng·h/mL
- Cmax [23]: 46000 ng/mL
SMILES: Cl.NC[C@H]1OB(O)c2c(OCCCO)cccc21

- Drug recovery [24]: BLD
- Drug recovery [25]: 1.4%
- Drug recovery [26]: 1.4%
SMILES: NCC(O)c1cccc(OCCC(=O)O)c1O (stereo not drawn)

- Drug recovery [24]: BLD
SMILES: NCC(O)c1cccc(OCCCO)c1O (stereo not drawn)
